Bioassay records from PubChem.
NF-kB expr up = raises NF-kB expression in human neuronal cells; fold change at 12.5 µM; NF-kB reporter expression; stronger effect = higher value; actives 1.6% (n = 190,000); in the data active means fold change above about 3.3
PPC-1+TRAIL kill = PPC-1 cancer cell killing with TRAIL present | PPC-1 cells + TRAIL, ATPLite viability luminescence | cell killing (% activity), % at 4 µM or 5 µM | actives 0.41% (n = 220,000) | AID 1443;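 active means cell killing above 50% in the first pass at 4 µM, then a duplicate retest at 5 µM averaging 50% or more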;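 further: plate controls were cells with TRAIL plus DMSO for no effect and medium-only wells lacking cells for full effect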
APP 5'UTR act = activates APP 5'UTR luciferase reporter | actives 1% (n = 190,000) | SH-SY5Y APP 5'UTR luciferase reporter, luminescence; zero percent = DMSO vehicle wells | activation, % at 2 µM;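 active means activation above a set limit, based on mean plus 3 SD of controls, cut at about 140% in these data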
FLuc act counter = affects firefly luciferase, flagging false hits in luciferase stimulation screens; 200,000 tested, under 10 active; ATPlite luciferase biochemical, luminescence, 10 min; 0 = ATP-free wells, 1 = DMSO control; P08659; activation factor at 10 µM;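 active means luciferase activation factor, scaled between plate controls, of at least 2 with compound at 10 µM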
Target sequence (P08659 whole entry, looked up): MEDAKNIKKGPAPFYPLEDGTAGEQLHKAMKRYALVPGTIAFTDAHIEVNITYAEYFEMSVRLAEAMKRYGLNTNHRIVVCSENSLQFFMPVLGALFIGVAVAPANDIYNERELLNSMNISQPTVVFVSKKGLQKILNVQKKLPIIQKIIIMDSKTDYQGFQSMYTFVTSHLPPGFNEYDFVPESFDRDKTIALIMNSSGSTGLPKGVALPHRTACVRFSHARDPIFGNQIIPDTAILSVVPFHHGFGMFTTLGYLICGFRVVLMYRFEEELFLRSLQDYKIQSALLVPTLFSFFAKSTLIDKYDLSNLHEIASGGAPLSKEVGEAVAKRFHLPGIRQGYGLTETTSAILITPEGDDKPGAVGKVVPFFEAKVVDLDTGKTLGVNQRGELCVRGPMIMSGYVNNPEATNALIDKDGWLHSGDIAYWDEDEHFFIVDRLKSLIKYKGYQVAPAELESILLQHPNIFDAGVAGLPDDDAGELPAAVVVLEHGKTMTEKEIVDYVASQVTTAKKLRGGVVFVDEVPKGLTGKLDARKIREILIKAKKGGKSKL
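Assay system – cell-free luciferase reagent · Medium – PBS-based ATP solution · Dosing – test compounds dosed from 2 mM stocks in 100% DMSO · Timing – 10 min, room temperature · Technique – light output (luminescence) · Measure – luminescence gain marking luciferase activators · Controls – No-ATP low control, compound-free enzyme-plus-ATP high control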
FLuc inhib CS = counter-screen for luciferase assay inhibitors: firefly luciferase inhibition; P08659; ATPLite firefly luciferase biochemical luminescence, 10 min; inhibition, % at 10 µM; actives 1.5% (n = 200,000);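 active means inhibition above about 50% when tested at 10 µM, limit read from the data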
C8 TRAIL sens = sensitizes caspase-8 expressing cells to TRAIL; inhibition (viability loss, TRAIL sensitization), % at 10 µM; AID 624354; NB7+C8 cells + TRAIL, ATPlite viability luminescence; actives 1% (n = 360,000);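 active means compounds causing at least 50% loss of cell viability in the single-dose screen, relative to plate controls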
The depositor's hits bear a star; . = no result given. This is a sample that favours compounds with a hit; in the whole collection about 2.2% have one here.

SMILES	NF-kB expr up	PPC-1+TRAIL kill	APP 5'UTR act	FLuc act counter	FLuc inhib CS	C8 TRAIL sens
COc1ccc(Cl)cc1C(=O)O/N=C(\N)c1ccccn1	.	.	.	.	.	14
O=C(/C=C/c1ccco1)Oc1cc(Br)cc(/C=N/NC(=O)c2ccccc2O)c1	1.1	52*	-64	1	0	44
COc1ccc(O)c(/C=C(\C#N)C(=O)Nc2cccnc2)c1	0.96	10	25	0.4	63*	-11
CC(=O)Oc1cccc(-c2nc3ccccc3c(=O)o2)c1	1.2	14	-8	0.9	12	-5
COC(=O)[C@]12CCCCC=C1N(Cc1cccc3ccccc13)C(=O)[C@H](CC(=O)NCC1CCCCC1)C2	.	.	.	.	.	23
Cc1ccccc1/C=C1\CCCc2ccccc2C1=O	5.7*	30	116	0.4	61*	24
COc1ccc(CN2C(=O)c3ccccc3C2c2nnnn2-c2c(C)cccc2C)cc1OC (centres undefined)	.	.	.	.	.	10
O=C(N/N=C/c1cccc(F)c1)c1ccc(Cl)cc1	2.7	15	20	0.4	58*	23
CN(C)C(=O)c1cccc(COc2ccc(N3C(N)=NC(N)=NC3(C)C)cc2Cl)c1	.	.	.	.	.	83*
CCOc1ccc(-c2nc(-c3cccnc3)no2)cc1	6.8*	32	129	0.3	71*	58*
CCCc1ccc(-c2cc(NC(=O)CSc3nnc(N)s3)n(-c3ccccc3)n2)cc1	4.4*	32	97	0.3	65*	63*
CSCCC(c1nnnn1C1CCCCC1)N1CCN(C/C=C/c2ccccc2)CC1 (centres undefined)	.	.	.	.	.	-40
CC(C)Nc1nc(NCCOc2ccccc2)c2sccc2n1	.	.	.	.	.	9
N/C(=N\OC(=O)/C=C/c1ccc(Br)cc1)c1ccccn1	3.9*	46	188*	0.9	6	35
O=C(Nc1ccc2[nH]ncc2c1)c1ccccc1	.	.	.	.	.	37
Cc1ccc(C(=O)N/N=C\c2ccccc2[N+](=O)[O-])cn1	2	.	43	0.2	78*	52*
Cc1ccc(NC(=O)c2ccc3nc[nH]c3c2)c(O)c1	1.8	31	30	0.5	50*	5
Cc1cccc(OCCN2C(=O)C(=O)c3cccc(C)c32)c1	1.8	-3	.	1.1	-10	-4
CC1=CC2C(C(O)CC3(C)C2CC(C)C32OCOC23COCO3)C2(C)C/C(=C\O)C(=O)C=C12 (centres undefined)	.	.	.	.	.	94*
Cc1ccc2nc(C(C)(C)C)c(Cc3cccc(F)c3)n2c1	.	.	.	.	.	-8
O=C1c2ccccc2C(=O)C1c1ccc(Cl)cc1	.	.	.	.	.	-23
CN(C)c1ccc(NC(=O)CCCc2ccccc2)cc1	5.4*	11	150*	0.8	19	4
COCCNC(=S)N/N=C(\C)c1ccccc1O	15*	25	-79	0.9	10	18
O=C1/C(=C\c2cccc(O)c2O)SC(=S)N1Cc1ccccc1	.	.	.	.	.	52*
COc1ccc(-c2cc3cccc(OC)c3oc2=O)cc1	.	.	.	.	.	78*
SMILES	NF-kB expr up	PPC-1+TRAIL kill	APP 5'UTR act	FLuc act counter	FLuc inhib CS	C8 TRAIL sens
Cc1cc(C(=O)CSc2ncccn2)c(C)n1Cc1ccco1	4.3*	17	141*	0.4	64*	11
O=C(/C=C/c1ccc2c(c1)OCO2)Nc1nc2ccccc2s1	1.1	17	156*	0.8	21	27
c1ccc(N2CCN(c3nc4cc5c(cc4s3)OCO5)CC2)cc1	3.8*	26	80	0.7	29	17
COc1cccc(C(=O)/C=C/c2ccc(OCC#N)c(OC)c2)c1	1.4	8	-14	1	1	6
Cc1nc(NC(=O)c2csc3ccccc23)sc1C	7.5*	-14	151*	0.7	28	-10
COc1ccc(C(=O)Nc2nnc(SCC(=O)NC3CCCC3)s2)c(OC)c1	.	.	.	.	.	72*
Nc1ccccc1C=C1Cc2ccccc2C1=O	.	.	.	.	.	48*
CNC[C@H]1OCCCC[C@H](C)Oc2ccc(NC(=O)CCCN(C)C)cc2C(=O)N([C@H](C)CO)C[C@@H]1C	.	.	.	.	.	-11
O=C(NCCC1=CCCCC1)c1ccc(Cl)cc1	5.5*	21	228*	0.7	33	.
CS(=O)(=O)c1ccc(C(=O)OCc2nnc(-c3ccc(Cl)cc3)o2)cc1[N+](=O)[O-]	8.4*	-4	-19	1	0	-1
O=C(NC1CCCC1)c1cc(-c2cccs2)on1	9.7*	16	121	0.7	28	18
Clc1ccc(-c2cc3nc(NCc4cccc(Cl)c4)ccn3n2)cc1	.	.	.	.	.	13
COc1ccc(CNC(=O)CCS(=O)(=O)c2ccc3nc(C)sc3c2)cc1	.	.	.	.	.	-9
CCCCC(=O)N(C)c1c(CC)nc2c(OCc3cccc(Cl)c3)cccn12	.	.	.	.	.	5
COc1ccc2oc(-c3ccccc3)cc(=O)c2c1	.	.	.	.	.	72*
O=C(Oc1c(CN2CCOCC2)cc(Cl)c2cccnc12)c1cccs1	1.1	25	-27	1	1	52*
O=C1S/C(=C/c2ccc(N3CCOCC3)o2)C(=O)N1Cc1ccc(F)cc1	1.7	7	14	1	0	2
Cc1ccc(C(=O)Nc2ncc([N+](=O)[O-])s2)cc1	.	.	.	.	.	77*
CCOCC(=O)Nc1nc2ccc(OC)cc2s1	3.3	25	73	0.7	32	24
O=C1Nc2ccccc2N=C(c2ccc3c(c2)OCO3)C1N(C(=O)c1ccc2ccccc2c1)C1CC1 (centres undefined)	.	.	.	.	.	18
CSc1ccccc1C(=O)NCc1ccc(S(N)(=O)=O)cc1	0.9	16	7	1.1	-6	-1
Cc1ccc2oc(/N=C(\N)NC(=O)C3CC3)nc2c1	.	29	.	.	.	50*
O=c1c2ccccc2ncn1C1CCCCC1	0.99	5	4	1	-3	4
CC1(C(=O)NS(=O)(=O)c2ccc(Br)cc2)CCN1C(=O)Cc1ccsc1 (centres undefined)	.	.	.	.	.	1
COc1ccc(Cn2c(/C=C/c3ccccc3)nc3ccccc32)cc1	6.1*	26	.	0.5	50*	48
CSc1nc2ccc(NC(=O)C3=NNC(=O)CC3)cc2s1	1.4	7	-1	1	4	0
O=C(COc1ncnc2cc(Cl)ccc12)c1ccc2c(c1)OCCO2	.	7	.	.	.	-6
CN1CCN(c2ccc(NC(=O)c3cccs3)cc2)CC1	2	10	132	0.7	35	17
